A short description of test [1]: Cell cycle arrest in BrdU pulse-labelled human HCT116 cells assessed as accumulation at subG1 phase at 125 to 500 nM after 24 hrs by propidium iodide staining based flow cytometry. Format: functional. The following applies: HCT-116. On the technique in general: A flow cytometer gives signals particle by particle.
The subject of another test is MCF7. The test is described as follows: Cell cycle arrest in BrdU pulse-labelled human MCF7 cells assessed as accumulation at late G2/M phase at 8 to 250 nM after 24 hrs by propidium iodide staining based flow cytometry. The format is functional.
Test [2] addresses Serine/threonine-protein kinase pim-1 (Homo sapiens) (UniProt P11309). The test is described as follows: Inhibition of recombinant PIM1 (unknown origin) assessed as residual activity at 1 uM relative to control.
The subject of another test is HCT-116. The test is described as follows: Induction of apoptosis in human HCT116 cells assessed as PARP1 cleavage incubated for 24 hrs by immunoblotting analysis. Format: functional, cell-based. The method in brief:
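HCT-116 cells were treated with different doses for 24 h and harvested into Laemmli buffer. Proteins were separated by SDS-PAGE and blotted to nitrocellulose. Membranes were probed overnight with primary antibodies (anti-PARP F-2, anti-Mcl-1 S-19, anti-p53 DO-1), then with peroxidase secondaries. Bands were detected by ECL with a CCD camera, with tubulin as loading control.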
Background: In western blotting, separated proteins are transferred to a membrane and probed.

Test [3] has as its target Mitogen-activated protein kinase 8 (Homo sapiens) (UniProt P45983). The test is described as follows: Inhibition of recombinant JNK1 (unknown origin) assessed as residual activity at 1 uM relative to control.
Test [4] has as its target SRSF protein kinase 1 (Homo sapiens) (UniProt Q96SB4). Kind of test: Inhibition of recombinant SRPK1 (unknown origin) assessed as residual activity at 1 uM relative to control.
Test [5] concerns the target Cyclin-dependent kinase 2 (Homo sapiens) (UniProt P24941). Kind of test: Inhibition of CDK2 in human G361 cells assessed as reduction in phosphorylation of RNA polymerase 2 at C-terminus at 0.1 to 1 uM incubated for 24 hrs by immunoblotting analysis. The format is cell-based. The conditions noted are these: G-361. Put shortly: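 Treated G361 cells were lysed in Laemmli buffer, run on SDS-PAGE and blotted to nitrocellulose. Blots were probed overnight with antibodies to RNA polymerase II phosphorylated at S5 and S2, and to total RNA polymerase II (ARNA-3). Peroxidase secondaries were then applied and signal was detected by ECL with a CCD camera.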

The target of test [6] is Cyclin-dependent kinase 1 (Homo sapiens, UniProt P06493). The test is described as follows: Inhibition of CDK1 (unknown origin).
Sequence of Cyclin-dependent kinase 1 (P06493 whole entry): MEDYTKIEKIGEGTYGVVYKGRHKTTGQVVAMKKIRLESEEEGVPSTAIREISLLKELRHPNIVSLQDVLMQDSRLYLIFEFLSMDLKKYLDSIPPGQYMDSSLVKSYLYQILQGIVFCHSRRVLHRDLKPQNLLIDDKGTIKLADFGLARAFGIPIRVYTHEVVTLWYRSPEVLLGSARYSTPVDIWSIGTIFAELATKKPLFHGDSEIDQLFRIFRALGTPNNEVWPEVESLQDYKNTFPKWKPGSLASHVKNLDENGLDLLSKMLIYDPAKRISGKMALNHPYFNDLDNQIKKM
The target of test [7] is Ribosomal protein S6 kinase beta-1 (Homo sapiens) (UniProt P23443). Kind of test: Inhibition of recombinant S6K1 (unknown origin) assessed as residual activity at 1 uM relative to control.
Sequence of Ribosomal protein S6 kinase beta-1 (Homo sapiens) (P23443 whole entry, looked up): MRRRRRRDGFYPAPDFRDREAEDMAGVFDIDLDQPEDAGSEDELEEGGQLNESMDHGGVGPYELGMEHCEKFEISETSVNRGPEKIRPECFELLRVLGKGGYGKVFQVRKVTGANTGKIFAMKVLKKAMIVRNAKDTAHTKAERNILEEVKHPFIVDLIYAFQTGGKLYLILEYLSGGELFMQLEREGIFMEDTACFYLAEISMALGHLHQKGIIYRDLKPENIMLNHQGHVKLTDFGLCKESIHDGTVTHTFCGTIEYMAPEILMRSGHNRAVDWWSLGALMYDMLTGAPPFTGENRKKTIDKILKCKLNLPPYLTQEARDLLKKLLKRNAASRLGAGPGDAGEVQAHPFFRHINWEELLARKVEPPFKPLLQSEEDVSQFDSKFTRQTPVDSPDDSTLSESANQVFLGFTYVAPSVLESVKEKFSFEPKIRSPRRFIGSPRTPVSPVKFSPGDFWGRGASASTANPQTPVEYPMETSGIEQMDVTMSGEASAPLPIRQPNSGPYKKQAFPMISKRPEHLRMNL
For the next test, the system named is G-361. Kind of test: Induction of apoptosis in human G361 cells assessed as caspase3 activation using Ac-DEVD-AMC as substrate at IC50 preincubated for 24 hrs followed by substrate addition measured after 3 hrs by fluorescence assay. Format: functional, cell-based.
Test [8] is described as follows: Cell cycle arrest in BrdU pulse-labelled human HCT116 cells assessed as accumulation at late S phase at 125 to 500 nM after 24 hrs by propidium iodide staining based flow cytometry. The following applies: HCT-116. The format is functional.
The target in test [9] is 3-phosphoinositide-dependent protein kinase 1 (Homo sapiens) (UniProt O15530). The test is described as follows: Inhibition of recombinant PDK1 (unknown origin) assessed as residual activity at 1 uM relative to control.
Sequence of 3-phosphoinositide-dependent protein kinase 1 (Homo sapiens) (O15530 whole entry): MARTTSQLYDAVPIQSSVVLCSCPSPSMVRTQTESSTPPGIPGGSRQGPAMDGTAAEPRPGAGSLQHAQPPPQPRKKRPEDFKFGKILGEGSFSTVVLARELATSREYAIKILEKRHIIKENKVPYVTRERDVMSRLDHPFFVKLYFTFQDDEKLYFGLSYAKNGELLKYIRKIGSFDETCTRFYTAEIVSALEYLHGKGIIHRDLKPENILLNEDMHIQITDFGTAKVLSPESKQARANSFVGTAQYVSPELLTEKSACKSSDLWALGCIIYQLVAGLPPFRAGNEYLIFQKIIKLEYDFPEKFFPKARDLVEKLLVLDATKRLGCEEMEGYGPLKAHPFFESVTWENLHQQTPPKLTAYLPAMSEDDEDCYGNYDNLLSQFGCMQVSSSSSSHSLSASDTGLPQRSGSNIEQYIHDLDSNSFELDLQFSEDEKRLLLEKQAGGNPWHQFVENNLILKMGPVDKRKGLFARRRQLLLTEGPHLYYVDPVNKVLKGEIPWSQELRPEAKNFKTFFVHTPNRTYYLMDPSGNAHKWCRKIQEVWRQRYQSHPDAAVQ

Each structure is given as a SMILES string. Activity calls are given as the source filed them. The rule behind the calls is not given here.

Sequence of SRSF protein kinase 1 (Homo sapiens) (Q96SB4 whole entry): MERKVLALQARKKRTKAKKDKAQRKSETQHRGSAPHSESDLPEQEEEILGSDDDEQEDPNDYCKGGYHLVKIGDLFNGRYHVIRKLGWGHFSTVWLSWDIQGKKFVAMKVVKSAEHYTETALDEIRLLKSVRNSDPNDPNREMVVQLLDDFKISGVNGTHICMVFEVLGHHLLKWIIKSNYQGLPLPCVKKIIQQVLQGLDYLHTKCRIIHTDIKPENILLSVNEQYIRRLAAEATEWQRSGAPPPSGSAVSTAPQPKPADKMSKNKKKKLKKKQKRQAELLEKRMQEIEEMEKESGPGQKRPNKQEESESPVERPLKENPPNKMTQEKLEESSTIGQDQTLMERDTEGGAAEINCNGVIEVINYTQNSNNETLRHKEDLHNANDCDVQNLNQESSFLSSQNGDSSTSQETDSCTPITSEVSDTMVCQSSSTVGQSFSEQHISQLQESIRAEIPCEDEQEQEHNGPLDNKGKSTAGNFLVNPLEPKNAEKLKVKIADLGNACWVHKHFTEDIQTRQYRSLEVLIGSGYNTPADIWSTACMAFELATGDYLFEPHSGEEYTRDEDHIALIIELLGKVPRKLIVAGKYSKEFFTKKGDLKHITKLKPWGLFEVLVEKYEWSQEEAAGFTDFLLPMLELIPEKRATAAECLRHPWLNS
Sequence of Mitogen-activated protein kinase 8 (Homo sapiens) (P45983 whole entry): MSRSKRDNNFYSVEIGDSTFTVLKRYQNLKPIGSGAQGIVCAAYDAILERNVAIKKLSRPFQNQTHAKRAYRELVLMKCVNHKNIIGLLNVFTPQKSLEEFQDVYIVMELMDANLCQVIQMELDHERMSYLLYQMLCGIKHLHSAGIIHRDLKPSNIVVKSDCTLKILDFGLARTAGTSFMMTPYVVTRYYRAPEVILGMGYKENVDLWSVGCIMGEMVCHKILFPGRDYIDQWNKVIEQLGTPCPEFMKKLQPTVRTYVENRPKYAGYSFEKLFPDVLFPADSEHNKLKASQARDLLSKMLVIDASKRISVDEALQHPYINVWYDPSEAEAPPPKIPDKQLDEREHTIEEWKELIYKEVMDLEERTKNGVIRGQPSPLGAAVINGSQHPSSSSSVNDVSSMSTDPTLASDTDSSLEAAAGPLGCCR
Sequence of Serine/threonine-protein kinase pim-1 (Homo sapiens) (P11309 whole entry, looked up): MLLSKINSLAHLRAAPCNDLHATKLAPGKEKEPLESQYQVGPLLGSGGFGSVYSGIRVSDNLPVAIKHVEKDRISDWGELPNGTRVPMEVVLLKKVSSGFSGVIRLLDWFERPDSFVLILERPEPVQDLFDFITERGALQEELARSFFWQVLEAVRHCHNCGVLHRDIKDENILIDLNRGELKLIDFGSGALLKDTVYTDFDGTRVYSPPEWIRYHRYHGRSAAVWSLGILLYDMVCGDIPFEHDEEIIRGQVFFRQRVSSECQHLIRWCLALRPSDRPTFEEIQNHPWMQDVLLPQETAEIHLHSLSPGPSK

Regarding `CC(O)CNc1nc(NCc2ccc(-c3ccccn3)cc2)c2[nH]nc(C(C)C)c2n1` (configuration not stated), the outcome (in test [1]; in the test with MCF7; in the test on G-361; in test [8]) was Active. The Activity is greater than 100% in test [2]; “Dose-dependent effect” in the test on HCT-116; 93% in test [3]; 95% in test [4]; greater than 100% in [7]; greater than 100% in test [9]. Moreover, the inhibition entry in test [5] was “Active”. For the same compound, in [6], the IC50 – broadly, the point on the concentration scale where inhibition reaches its midpoint – was found to be 777 nM.

(Values after ChEMBL document CHEMBL3774312, “5-Substituted 3-isopropyl-7-[4-(2-pyridyl)benzyl]amino-1(2)H-pyrazolo[4,3-d]pyrimidines with anti-proliferative activity as potent and selective inhibitors of cyclin-dependent kinases” (Eur J Med Chem, 2016).)
